The target in assay [1] is T1, Mitogen-activated protein kinase kinase kinase 7 (Homo sapiens) (UniProt O43318).
T1 sequence (whole entry): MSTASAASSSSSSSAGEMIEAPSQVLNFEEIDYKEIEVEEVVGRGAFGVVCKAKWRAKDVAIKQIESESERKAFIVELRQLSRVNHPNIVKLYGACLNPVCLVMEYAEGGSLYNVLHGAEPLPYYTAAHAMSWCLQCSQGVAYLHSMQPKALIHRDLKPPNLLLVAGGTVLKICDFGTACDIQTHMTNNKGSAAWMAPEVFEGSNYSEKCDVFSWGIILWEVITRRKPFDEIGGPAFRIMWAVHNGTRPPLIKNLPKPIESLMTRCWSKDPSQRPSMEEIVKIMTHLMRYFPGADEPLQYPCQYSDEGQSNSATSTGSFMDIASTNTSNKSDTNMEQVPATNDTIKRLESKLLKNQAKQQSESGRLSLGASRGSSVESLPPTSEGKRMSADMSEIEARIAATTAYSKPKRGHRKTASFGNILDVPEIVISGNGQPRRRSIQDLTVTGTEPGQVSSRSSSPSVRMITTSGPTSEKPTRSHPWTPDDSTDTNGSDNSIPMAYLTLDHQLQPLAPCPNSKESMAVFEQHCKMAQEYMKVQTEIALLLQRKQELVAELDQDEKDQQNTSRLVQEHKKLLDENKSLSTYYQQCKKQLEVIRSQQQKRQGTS
The assay is described as follows: Inhibition of TAK1 Lys2 labeling site in human A-375 cells at 0.5 uM by KiNativ Profiling analysis relative to control. Format: cell-based.

Assay [2] addresses T2, Mitogen-activated protein kinase kinase kinase 7 (Homo sapiens, UniProt O43318).
T2 sequence (O43318 whole entry): T1 sequence (whole entry)
The assay is described as follows: Inhibition of TAK1 (unknown origin) Lys2 labeling site by KiNativ Profiling analysis.

For assay [3], the target named is Mitogen-activated protein kinase kinase kinase kinase 4 (Homo sapiens, UniProt O95819). The assay is described as follows: Inhibition of ZC1 Lys2 labeling site in human Huh-7 cell lysate at 1 uM by KiNativ Profiling analysis relative to control. Format: subcellular.
Assay [4] addresses T3, Mitogen-activated protein kinase kinase kinase kinase 2 (Homo sapiens, UniProt Q12851).
T3 sequence (Q12851 whole entry): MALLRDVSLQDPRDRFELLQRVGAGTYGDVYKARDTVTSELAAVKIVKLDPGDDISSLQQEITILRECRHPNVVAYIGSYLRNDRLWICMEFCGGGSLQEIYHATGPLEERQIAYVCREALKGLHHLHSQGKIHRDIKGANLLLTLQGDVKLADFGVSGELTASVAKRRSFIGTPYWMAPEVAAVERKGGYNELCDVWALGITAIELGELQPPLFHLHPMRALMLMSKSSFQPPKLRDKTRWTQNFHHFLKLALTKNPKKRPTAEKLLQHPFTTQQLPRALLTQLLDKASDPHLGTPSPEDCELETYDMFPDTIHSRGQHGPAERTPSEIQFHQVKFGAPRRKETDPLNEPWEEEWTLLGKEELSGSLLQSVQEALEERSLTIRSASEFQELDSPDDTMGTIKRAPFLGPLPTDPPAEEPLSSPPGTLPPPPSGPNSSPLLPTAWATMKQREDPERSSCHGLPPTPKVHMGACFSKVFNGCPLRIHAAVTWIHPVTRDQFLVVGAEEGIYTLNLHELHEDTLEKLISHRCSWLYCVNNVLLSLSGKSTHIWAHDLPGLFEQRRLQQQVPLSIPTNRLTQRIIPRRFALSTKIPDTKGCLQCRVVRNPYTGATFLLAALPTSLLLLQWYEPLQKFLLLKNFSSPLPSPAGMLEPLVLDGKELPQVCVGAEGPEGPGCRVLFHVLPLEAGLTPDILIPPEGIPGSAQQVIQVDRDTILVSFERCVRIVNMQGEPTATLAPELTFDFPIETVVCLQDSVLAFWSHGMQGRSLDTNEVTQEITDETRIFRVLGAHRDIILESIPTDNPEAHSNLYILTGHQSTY
The experiment in a line: Inhibition of MAP4K2 (unknown origin) Lys1 labeling site by KiNativ Profiling analysis.

Assay [5] has as its system MEF. The experiment in a line: Inhibition of TGF-beta induced SMAD2 phosphorylation level in TAK1 deficient mouse MEF cells at upto 500 nM incubated for 1 hr followed by TGF-beta stimulation by Western blot analysis. It is filed as functional, cell-based. The essentials: (§1)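 In serum-starved WT and TAK1–/– MEFs (0.1% FBS, 16 h), inhibitor was added 1 h before TGFβ (50 pM, 45 min). Cleared lysates were immunoblotted for phospho-SMAD2 and phospho-p38.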
(In general: In western blotting, separated proteins are transferred to a membrane and probed.)

In assay [6] the test system is MEF. The experiment in a line: Inhibition of TGF-beta induced p38 MAPK phosphorylation level in TAK1 deficient mouse MEF cells incubated for 1 hr followed by TGF-beta stimulation by Western blot analysis. Format: functional, cell-based. The following applies: dose <= 500.0 nM. Put shortly: as §1
Assay [7] relates to MEF. The assay is described as follows: Inhibition of IL-1 induced p38 MAPK phosphorylation level in TAK1 deficient mouse MEF cells incubated for 1 hr followed by IL-1 stimulation by Western blot analysis. Format: functional, cell-based. Conditions: dose <= 500.0 nM. The essentials: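 WT and TAK1-null MEFs were grown in DMEM with 10% FBS and held in 0.1% FBS for 16 h. Compound was added 1 h before mouse IL-1α (5 ng/mL, 10 min). Cells were lysed in ice-cold buffer and extracts cleared at 16000g. Phospho-p38 was detected by Western blot.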

The target of assay [8] is T4, Mitogen-activated protein kinase kinase kinase kinase 2 (Homo sapiens) (UniProt Q12851).
T4 sequence (whole entry): T3 sequence (Q12851 whole entry)
The assay is described as follows: Inhibition of MAP4K2 Lys1 labeling site in human A-375 cells at 0.5 uM by KiNativ Profiling analysis relative to control. It is filed as cell-based.

The target in assay [9] is Serine/threonine-protein kinase 26 (Homo sapiens) (UniProt Q9P289). The assay is described as follows: Inhibition of MST4 ACT labeling site in human A-375 cells at 0.05 uM by KiNativ Profiling analysis relative to control. Format: cell-based.
The target in assay [10] is Tyrosine-protein kinase Fer (Homo sapiens, UniProt P16591). The experiment in a line: Inhibition of FER ACT labeling site in human A-375 cells at 0.5 uM by KiNativ Profiling analysis relative to control. Format: cell-based.
Assay [11] addresses Serine/threonine-protein kinase tousled-like 2 (Homo sapiens) (UniProt Q86UE8). The experiment in a line: Inhibition of TLK2 Lys1 labeling site in human A-375 cells at 5 uM by KiNativ Profiling analysis relative to control. It is filed as cell-based.
Assay [12] deals with Serine/threonine-protein kinase WNK2 (Homo sapiens) (UniProt Q9Y3S1). The experiment in a line: Inhibition of Wnk2 Lys2 labeling site in human A-375 cells at 5 uM by KiNativ Profiling analysis relative to control. It is filed as cell-based.
For assay [13], the target named is Serine/threonine-protein kinase SIK3 (Homo sapiens) (UniProt Q9Y2K2). The assay is described as follows: Inhibition of QSK Lys2 labeling site in human A-375 cells at 5 uM by KiNativ Profiling analysis relative to control. It is filed as cell-based.

The structures appear in SMILES notation. The source made the active and inactive calls. The calls are words filed in the database; no cut-off is given here.

Chain of Serine/threonine-protein kinase tousled-like 2 (Homo sapiens) (Q86UE8 whole entry, looked up): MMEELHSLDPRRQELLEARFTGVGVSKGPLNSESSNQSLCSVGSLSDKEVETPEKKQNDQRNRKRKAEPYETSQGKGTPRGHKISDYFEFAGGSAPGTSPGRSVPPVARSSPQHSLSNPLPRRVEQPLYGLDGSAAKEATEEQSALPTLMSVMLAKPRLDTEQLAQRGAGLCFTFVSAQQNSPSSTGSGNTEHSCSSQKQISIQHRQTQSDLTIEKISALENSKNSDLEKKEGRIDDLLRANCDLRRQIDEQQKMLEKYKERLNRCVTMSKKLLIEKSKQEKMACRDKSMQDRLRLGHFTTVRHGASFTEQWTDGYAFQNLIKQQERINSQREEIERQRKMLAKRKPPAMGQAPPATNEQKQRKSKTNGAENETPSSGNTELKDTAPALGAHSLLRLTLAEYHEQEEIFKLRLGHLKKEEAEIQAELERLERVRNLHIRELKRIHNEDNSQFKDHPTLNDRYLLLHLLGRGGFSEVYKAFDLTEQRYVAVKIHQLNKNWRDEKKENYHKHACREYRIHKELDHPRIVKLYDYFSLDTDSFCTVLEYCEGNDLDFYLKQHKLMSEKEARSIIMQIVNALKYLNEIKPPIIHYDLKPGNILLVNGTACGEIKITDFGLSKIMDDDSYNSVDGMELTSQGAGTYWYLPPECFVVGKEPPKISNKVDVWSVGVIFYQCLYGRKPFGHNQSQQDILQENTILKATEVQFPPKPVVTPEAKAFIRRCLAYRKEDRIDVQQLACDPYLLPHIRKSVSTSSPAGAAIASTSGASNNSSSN
Chain of Serine/threonine-protein kinase WNK2 (Homo sapiens) (Q9Y3S1 whole entry): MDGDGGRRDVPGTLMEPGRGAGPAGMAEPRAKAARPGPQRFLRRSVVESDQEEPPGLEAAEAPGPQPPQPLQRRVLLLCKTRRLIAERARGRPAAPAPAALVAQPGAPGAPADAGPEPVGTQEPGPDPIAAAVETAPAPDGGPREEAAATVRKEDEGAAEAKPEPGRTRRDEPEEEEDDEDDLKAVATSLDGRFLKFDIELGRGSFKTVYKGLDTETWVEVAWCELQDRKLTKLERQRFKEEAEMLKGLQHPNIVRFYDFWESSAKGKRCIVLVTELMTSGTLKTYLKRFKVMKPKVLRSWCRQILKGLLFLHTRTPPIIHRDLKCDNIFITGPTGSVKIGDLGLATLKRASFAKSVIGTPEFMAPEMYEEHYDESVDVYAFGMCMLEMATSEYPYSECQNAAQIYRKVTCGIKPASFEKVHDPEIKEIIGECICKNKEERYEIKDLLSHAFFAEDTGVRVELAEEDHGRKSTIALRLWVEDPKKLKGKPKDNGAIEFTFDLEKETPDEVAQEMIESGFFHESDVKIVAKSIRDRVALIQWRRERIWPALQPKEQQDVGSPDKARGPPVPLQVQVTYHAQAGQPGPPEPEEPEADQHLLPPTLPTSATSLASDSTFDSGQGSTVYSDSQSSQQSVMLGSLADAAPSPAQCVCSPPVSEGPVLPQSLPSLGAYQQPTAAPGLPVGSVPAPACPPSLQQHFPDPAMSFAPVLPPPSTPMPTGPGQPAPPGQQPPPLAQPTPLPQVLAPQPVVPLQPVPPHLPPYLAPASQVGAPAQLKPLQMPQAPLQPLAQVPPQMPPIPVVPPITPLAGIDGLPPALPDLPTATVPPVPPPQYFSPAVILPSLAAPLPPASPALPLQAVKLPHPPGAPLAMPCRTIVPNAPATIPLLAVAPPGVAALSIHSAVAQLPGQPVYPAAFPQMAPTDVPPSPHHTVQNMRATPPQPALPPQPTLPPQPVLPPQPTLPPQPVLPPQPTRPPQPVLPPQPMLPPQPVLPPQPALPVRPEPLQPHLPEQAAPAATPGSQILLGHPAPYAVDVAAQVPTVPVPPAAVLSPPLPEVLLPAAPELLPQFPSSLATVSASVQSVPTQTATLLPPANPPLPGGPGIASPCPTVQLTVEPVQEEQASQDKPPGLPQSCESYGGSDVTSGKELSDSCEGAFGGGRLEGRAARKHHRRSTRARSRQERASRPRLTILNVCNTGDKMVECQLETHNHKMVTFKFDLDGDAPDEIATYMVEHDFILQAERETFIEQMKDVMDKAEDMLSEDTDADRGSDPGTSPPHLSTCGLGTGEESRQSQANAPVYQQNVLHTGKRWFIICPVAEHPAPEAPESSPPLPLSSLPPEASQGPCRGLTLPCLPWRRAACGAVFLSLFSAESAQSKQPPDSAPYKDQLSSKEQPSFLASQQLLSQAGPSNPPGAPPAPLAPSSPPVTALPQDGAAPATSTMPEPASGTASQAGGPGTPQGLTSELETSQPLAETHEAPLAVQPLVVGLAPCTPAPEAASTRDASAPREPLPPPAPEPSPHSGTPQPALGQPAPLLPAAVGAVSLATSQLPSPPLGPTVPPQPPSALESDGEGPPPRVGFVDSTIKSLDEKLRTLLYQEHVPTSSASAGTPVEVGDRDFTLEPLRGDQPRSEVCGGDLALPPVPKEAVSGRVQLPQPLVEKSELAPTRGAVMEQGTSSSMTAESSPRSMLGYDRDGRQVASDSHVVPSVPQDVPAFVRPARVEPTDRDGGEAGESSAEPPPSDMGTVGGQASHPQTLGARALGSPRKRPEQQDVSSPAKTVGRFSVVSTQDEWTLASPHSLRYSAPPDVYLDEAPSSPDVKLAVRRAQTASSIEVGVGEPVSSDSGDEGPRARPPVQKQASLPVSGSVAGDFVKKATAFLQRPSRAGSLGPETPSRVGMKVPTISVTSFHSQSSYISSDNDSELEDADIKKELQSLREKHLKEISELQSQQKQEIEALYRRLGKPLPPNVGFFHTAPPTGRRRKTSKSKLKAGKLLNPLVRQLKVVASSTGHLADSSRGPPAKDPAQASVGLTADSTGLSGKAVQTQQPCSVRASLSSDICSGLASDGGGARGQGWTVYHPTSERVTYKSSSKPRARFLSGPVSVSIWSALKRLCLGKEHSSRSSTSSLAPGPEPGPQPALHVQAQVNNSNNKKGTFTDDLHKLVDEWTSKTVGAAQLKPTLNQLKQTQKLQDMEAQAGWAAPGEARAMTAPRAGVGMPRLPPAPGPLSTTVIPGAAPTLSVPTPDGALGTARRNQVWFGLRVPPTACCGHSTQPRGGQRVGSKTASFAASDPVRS
Chain of Serine/threonine-protein kinase 26 (Homo sapiens) (Q9P289 2-416 limits assumed): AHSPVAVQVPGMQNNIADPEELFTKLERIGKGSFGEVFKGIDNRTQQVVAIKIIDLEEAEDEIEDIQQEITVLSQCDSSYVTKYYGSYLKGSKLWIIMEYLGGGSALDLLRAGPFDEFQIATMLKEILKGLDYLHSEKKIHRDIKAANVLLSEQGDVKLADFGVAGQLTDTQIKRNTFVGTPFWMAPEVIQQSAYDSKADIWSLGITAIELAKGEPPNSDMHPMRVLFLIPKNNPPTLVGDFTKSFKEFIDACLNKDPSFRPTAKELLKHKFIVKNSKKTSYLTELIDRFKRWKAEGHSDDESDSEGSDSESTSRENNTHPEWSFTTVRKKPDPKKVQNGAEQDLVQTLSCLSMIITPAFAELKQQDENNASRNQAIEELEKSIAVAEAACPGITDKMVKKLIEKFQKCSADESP
Chain of Mitogen-activated protein kinase kinase kinase kinase 4 (O95819 2-1239 limits assumed): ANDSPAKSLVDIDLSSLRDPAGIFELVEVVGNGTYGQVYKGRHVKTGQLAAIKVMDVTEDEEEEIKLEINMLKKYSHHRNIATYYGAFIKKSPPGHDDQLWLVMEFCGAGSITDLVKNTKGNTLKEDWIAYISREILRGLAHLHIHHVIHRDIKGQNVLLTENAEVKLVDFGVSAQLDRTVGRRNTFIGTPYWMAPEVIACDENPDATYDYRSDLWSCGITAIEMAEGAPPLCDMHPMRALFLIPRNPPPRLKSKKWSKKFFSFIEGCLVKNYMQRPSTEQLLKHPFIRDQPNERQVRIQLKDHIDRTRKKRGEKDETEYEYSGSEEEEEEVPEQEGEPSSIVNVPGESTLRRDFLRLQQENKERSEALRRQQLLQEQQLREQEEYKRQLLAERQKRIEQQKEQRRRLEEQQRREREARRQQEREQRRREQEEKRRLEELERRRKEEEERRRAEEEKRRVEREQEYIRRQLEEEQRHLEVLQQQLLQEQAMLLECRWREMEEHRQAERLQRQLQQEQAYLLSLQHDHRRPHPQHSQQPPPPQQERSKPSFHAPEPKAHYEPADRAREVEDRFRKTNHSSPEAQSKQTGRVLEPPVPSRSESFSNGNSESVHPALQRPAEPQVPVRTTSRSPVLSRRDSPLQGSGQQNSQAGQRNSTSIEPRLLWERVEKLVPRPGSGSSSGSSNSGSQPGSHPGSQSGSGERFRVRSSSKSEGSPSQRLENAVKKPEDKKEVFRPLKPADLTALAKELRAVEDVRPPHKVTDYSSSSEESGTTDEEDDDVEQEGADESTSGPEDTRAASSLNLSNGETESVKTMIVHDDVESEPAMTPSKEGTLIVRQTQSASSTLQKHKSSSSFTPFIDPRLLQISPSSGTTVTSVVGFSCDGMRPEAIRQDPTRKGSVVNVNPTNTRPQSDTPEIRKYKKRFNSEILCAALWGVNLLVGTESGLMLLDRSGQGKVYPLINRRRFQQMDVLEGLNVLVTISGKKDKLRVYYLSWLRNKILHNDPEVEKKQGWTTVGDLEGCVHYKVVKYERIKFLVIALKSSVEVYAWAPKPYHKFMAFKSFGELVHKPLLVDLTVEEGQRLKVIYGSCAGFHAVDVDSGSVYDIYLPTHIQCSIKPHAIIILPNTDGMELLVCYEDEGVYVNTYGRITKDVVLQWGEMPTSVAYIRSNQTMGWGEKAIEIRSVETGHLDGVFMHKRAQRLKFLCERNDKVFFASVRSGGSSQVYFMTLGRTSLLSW

The term inhibition denotes the drop in the measured response relative to a control, in per cent. The IC50 is the concentration needed to halve the response being measured. Low values mean greater potency in that assay, high ones weaker potency in that assay. As for `CNc1cc(Oc2cc(C(=O)Nc3cc(N4CCN(C)CC4)cc(C(F)(F)F)c3)ccc2C)ncn1`, the inhibition was 7% in assay [1]; 2.7% in assay [3]; “Dose-Dependent Effect” in the assay with MEF [6]; “Dose-Dependent Effect” in the assay with MEF [7]; 85.3% in assay [8]. For the same molecule, the IC50 in assay [2] came to 2700 nM; in [4], 37.2 nM. For the same molecule, in the assay on MEF [5], the inhibition entry is “inactive”.

In the case of `CCN1CCN(Cc2ccc(NC(=O)c3ccc(C)c(/C=C/c4cnc5[nH]ccc5c4OC)c3)cc2C(F)(F)F)CC1`, the IC50 turned out to be 41 nM in assay [2] and 98 nM in assay [4]. Also, the inhibition in assay [9] is 13.5%; in assay [10] it was -10%; in assay [11], 27.5%; in assay [12] it was 14.3%; in assay [13] it was 28.6%.

Regarding `CNc1cc(Oc2cc(C(=O)Nc3cc(-n4cnc(C)c4)cc(C(F)(F)F)c3)ccc2C)ncn1`, the inhibition in assay [1] is 29.3%; in assay [3], 24.1%; in the assay on MEF [6], “Dose-Dependent Effect”; in the assay on MEF [7], “Dose-Dependent Effect”; in assay [8] it was 79.7%. Also, the IC50 was above 1110 nM in assay [2] and 129 nM in assay [4]. Moreover, in the assay with MEF [5], the inhibition result is “inactive”.

On to `CCN1CCN(Cc2ccc(NC(=O)c3ccc(C)c(Oc4ccnc5[nH]ccc45)c3)cc2C(F)(F)F)CC1`, for which the inhibition was 97.1% in assay [1]; 22.4% in assay [9]; 88% in assay [10]; 17.7% in assay [11]; -5.5% in [12]; “Dose-Dependent Effect” in the assay with MEF [6]. In addition, the results for the inhibition result (in the assay with MEF [7]; in assay [13]; in assay [8]) were “Dose-Dependent Effect”, 29.6% and above 99.5%, respectively. The IC50 in assay [2] stood at 149 nM. For the same molecule, in the assay on MEF [5], the inhibition result was “Active”.

These data come from ChEMBL document CHEMBL5696442, “Discovery of type II inhibitors of TGFβ-activated kinase 1 (TAK1) and mitogen-activated protein kinase kinase kinase kinase 2 (MAP4K2)” (J Med Chem, 2015).
